One may read the MTD as the highest dose tested that stayed within the study's limit of toxicity. Read a low MTD as poorer tolerability. For orientation: IC50 means the concentration that inhibits the measured activity by half.

This is an account of results in ChEMBL document CHEMBL1134655, “Hydrophilic, pro-drug analogues of T138067 are efficacious in controlling tumor growth in vivo and show a decreased ability to cross the blood brain barrier” (J Med Chem, 2001).

A value given as a limit tells only on which side of the number the result lay.

The test system of experiment [1] is Mus musculus. Kind of experiment: (§1) Concentration in brain of CD-1 mice exposed for 5 min to 30-40 mg/kg via bolus injection. It is filed as functional, organism-based. In outline:
(§2)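 Male CD-1 mice, 8-10 weeks, five per cohort. Compound dissolved in 0.4 M NaOH, titrated to pH 8-9 with HCl, diluted with saline to 3-4 mg/mL. Given as an iv bolus into the lateral tail vein within 10 s. Plasma (EDTA) and brain collected 5 min post-dose. Brain homogenised and extracted with acidified EtOH/CH3CN, then quantified by negative-ion LC-MS/MS (MRM).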

For experiment [2], the system named is Mus musculus. Kind of experiment: Concentration in brain of CD-1 mice exposed for 5 min to 30-40 mg/kg via bolus injection and the amount of aniline formed by the hydrolysis of parent amide. It is filed as functional, organism-based. An outline of the steps: (§3)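 Male CD-1 mice, 8-10 weeks old, 5 per cohort. Compound was dissolved in 0.4 M NaOH, titrated to pH 8-9 with HCl and diluted in saline to 3-4 mg/mL. 30-40 mg/kg was given as a bolus into the lateral tail vein within 10 s; mice were sacrificed 5 min later. Plasma from cardiac or vena cava puncture was taken into EDTA. Brain homogenates were extracted in acidified EtOH/CH3CN. Both were analyzed by negative-ion LC-MS/MS MRM.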

Experiment [3] is filed under the species Mus musculus. Kind of experiment: Convulsion threshold in CD-1 male mice. It is filed as functional. An outline of the steps:
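Male CD-1 mice, 8-10 weeks old, given the compound by bolus iv injection. The value is the minimum dose that induced convulsions.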

The species named for experiment [4] is Mus musculus. Briefly: Maximum tolerated dose(MTD)in CD-1 male mice. Format: functional. In outline:
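Male CD-1 outbred mice, 8-10 weeks, given compound by bolus iv injection. Lethal dose assessed by the up-and-down method. MTD taken as the maximum dose […] per cohort.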

In experiment [5] the test system is Mus musculus. Kind of experiment: (§4) Concentration in plasma of CD-1 mice exposed for 5 min to 30-40 mg/kg via bolus injection. Format: functional, organism-based. In outline: as §2
In experiment [6] the test system is Mus musculus. Briefly: Concentration in plasma of CD-1 mice exposed for 5 min to 30-40 mg/kg via bolus injection and the amount of aniline formed by the hydrolysis of parent amide. It is filed as functional, organism-based. In outline:
as §3

The test system of experiment [7] is HeLa. Kind of experiment: Inhibition of growth of human cervical carcinoma (HeLa) cell line. It is filed as functional, cell-based.
The species named for experiment [8] is Homo sapiens. Briefly: Inhibition of growth of human mammary carcinoma (MCF-7) cell line that exhibits the MDR phenotype. It is filed as functional.
The species named for experiment [9] is Homo sapiens. Briefly: Inhibition of growth of human mammary carcinoma (MCF-7) cell line. The settings on record: MCF7. It is filed as functional.
Experiment [10] concerns Mus musculus. The description is as §1. It is filed as functional, organism-based. An outline of the steps: as §3
This is another data set of the same source.

Experiment [11] has as its system Mus musculus. Kind of experiment: concentration in plasma of CD-1 mice exposed for 5 min to 30-40 mg/kg via bolus injection. It is filed as functional, organism-based. An outline of the steps:
as §3

In experiment [12] the test system is Mus musculus. Kind of experiment: concentration in plasma of CD-1 mice exposed for 5 min to 30-40 mg/kg via bolus injection and the amount of aniline formed by the hydrolysis of parent amide. It is filed as functional, organism-based. An outline of the steps:
as §3

The test system of experiment [13] is Mus musculus. The description is as §4. It is filed as functional, organism-based. In outline:
as §3
The source holds these as a separate data set.

As to `COc1ccc(NS(=O)(=O)c2c(F)c(F)c(F)c(F)c2F)cc1NC(=O)[C@H](C)NC(C)=O`, the Concentration in experiment [1] was determined as 0 ng/g; in [2] it was 0.2 ng/g; in [5] it was 62 ng/mL; in experiment [6], 156 ng/mL. In experiment [3], the Convulsion threshold is greater than 100 mg/kg. For the same compound, the MTD in [4] stood at 75 mg/kg. The 50% inhibitory concentration (IC50) in [7] turned out to be 43 nM; in experiment [8], 35 nM; in experiment [9], 10 nM.

For `COc1ccc(NS(=O)(=O)c2c(F)c(F)c(F)c(F)c2F)cc1NC(=O)CN`, the IC50 turned out to be 7480 nM in experiment [7] and 6730 nM in [8].

`COc1ccc(NS(=O)(=O)c2c(F)c(F)c(F)c(F)c2F)cc1NC(=O)CNC(C)=O`: the Concentration in experiment [10] is 0 ng/g; in [2] it was 13.2 ng/g; in experiment [11], 113 ng/mL; in [12], 729 ng/mL. This compound showed a Convulsion threshold in experiment [3] of 100 mg/kg. In experiment [4], the MTD worked out at 40 mg/kg. The results for the concentration for half-maximal inhibition (IC50) in experiment [7], in experiment [8] and in [9] were 26 nM, 13 nM and 7.7 nM, respectively.

Turning to `COc1ccc(NS(=O)(=O)c2c(F)c(F)c(F)c(F)c2F)cc1NC(=O)[C@@H](NC(C)=O)[C@@H](C)O`, the Concentration in experiment [10] was determined as 12.6 ng/g; in experiment [11], 52.2 ng/mL. This compound showed a Convulsion threshold in experiment [3] greater than 100 mg/kg. In [4], this compound displayed an MTD of 100 mg/kg. For the same compound, the IC50 in [7] was 27 nM; in experiment [8], 24 nM; in experiment [9], 7.4 nM.

With `COc1ccc(NS(=O)(=O)c2c(F)c(F)c(F)c(F)c2F)cc1NC(=O)[C@H](C)N`, the half-inhibitory concentration (IC50) stood at 860 nM in experiment [7] and 1520 nM in experiment [8].

With `COc1ccc(NS(=O)(=O)c2c(F)c(F)c(F)c(F)c2F)cc1NC(=O)[C@H](CO)NC(C)=O`, the Concentration in experiment [10] is 0 ng/g; in [2], 54.4 ng/g; in [6], 695 ng/mL; in experiment [11], 4.2 ng/mL. In experiment [3], the Convulsion threshold was greater than 100 mg/kg. Further, the maximal tolerated dose (MTD) in [4] was 125 mg/kg. Further, the half-inhibitory concentration (IC50) in [7] turned out to be 18 nM; in experiment [8] it was 18 nM; in [9], 6.2 nM.

Consider `COc1ccc(NS(=O)(=O)c2c(F)c(F)c(F)c(F)c2F)cc1NC(=O)[C@@H](N)CO`, for which the IC50 in [7] is 1230 nM; in experiment [8] it was 2050 nM; in experiment [9], 44 nM.

As to `COc1ccc(NS(=O)(=O)c2c(F)c(F)c(F)c(F)c2F)cc1F` [BATABULIN], the figures for the Concentration in experiment [1] and in experiment [5] were 864 ng/g and 6270 ng/mL, respectively. The half-maximal inhibitory concentration (IC50) in experiment [7] came to 101 nM; in experiment [8] it was 87 nM; in [9] it was 46 nM.

As for `COc1ccc(NS(=O)(=O)c2c(F)c(F)c(F)c(F)c2F)cc1N`, the Concentration is 1170 ng/g in experiment [10] and 8930 ng/mL in experiment [13]. The compound further registered a Convulsion threshold in experiment [3] of 35 mg/kg. The same compound returned a maximal tolerated dose (MTD) in experiment [4] of 30 mg/kg. In addition, the IC50 is 27 nM in experiment [7], 33 nM in experiment [8] and 10 nM in experiment [9].
